According to ChEMBL document CHEMBL1135512 (J Med Chem, 2002):

Assays:
[1] = Cytotoxicity against Chinese hamster ovary cells; type: cell-based, Cricetulus griseus
Method in brief: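 Cells were then exposed to graded drug concentrations for 48 h at 37 °C, 5% CO2. MTT (1 mg/mL in PBS) was added for 3 h, and formazan was dissolved in DMSO and read at 570/630 nm. IC50 came from nonlinear regression versus drug-free wells.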

[2] = tested on: Plasmodium falciparum; test: In vitro inhibitory activity against multidrug-resistant Plasmodium falciparum W2 Indochina; type: functional, organism-based
Method in brief: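 Clone W2 (Indochina), sorbitol-synchronized, was grown in RPMI 1640 with 10% human serum, 25 mM HEPES and 25 mM NaHCO3, at final parasitemia 0.5% and hematocrit 1.5%. The drug was present for 48 h at 37 °C under 10% O2/6% CO2/84% N2. Growth was read as 3H-hypoxanthine uptake (1 μCi/well). IC50 came from nonlinear regression of log-dose/response as the geometric mean with 95% CI.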

[3] = Partition coefficient (logD7.0); type: physicochemical; details: octanol/water
[4] = tested on: Plasmodium falciparum; test: Percent reversal against Plasmodium falciparum W2 at 1 uM DEEA; type: functional
[5] = Partition coefficient (logP); type: physicochemical; details: octanol/water
[6] = tested on: Plasmodium falciparum; test: Concentration required to reduce chloroquine IC50 by 50%; type: functional, organism-based; details: Plasmodium falciparum
Method in brief: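 Synergy isotopic microtest on sorbitol-synchronized W2 (Indochina) and 3D7 in RPMI 1640 with 10% human serum, HEPES/NaHCO3, parasitemia 0.5%, hematocrit 1.5%. CQ was combined with subinhibitory fixed DEEA concentrations, and 3H-hypoxanthine was added for 48 h at 37 °C under 10% O2/6% CO2/84% N2. Reversal IC50 is the DEEA concentration halving CQ IC50, found by nonlinear regression of log-dose/IC50.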

[7] = tested on: Plasmodium falciparum; test: Accumulation coefficient of chloroquine at 1 uM-10 uM of DEEA against Plasmodium falciparum W2; type: functional
Method in brief: (§1)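 W2 infected erythrocytes were suspended in RPMI 1640 with 25 mM HEPES and 25 mM NaHCO3 (2% parasitemia, 2% hematocrit). They were mixed over silicone oil with buffer holding [3H]CQ (26 Ci/mmol) plus DEEA at 1 or 10 μM. Incubation was 1 h at 37 °C under 10% O2/6% CO2/84% N2, followed by 1 min centrifugation. Ratio = parasite [3H]CQ (infected minus uninfected cells) / same-volume buffer.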

[8] = In vitro hemolytic concentration on uninfected erythrocytes.; type: functional, Homo sapiens
Method in brief: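 Washed A+ human erythrocytes were held at 1.5% hematocrit in RPMI 1640 with 10% human serum, 25 mM HEPES and 25 mM NaHCO3. Drug (2 mM to 1 μM final, triplicate) was added for 42 h at 37 °C under 10% O2/6% CO2. Released hemoglobin in supernatant was measured with TMB/H2O2 at 455 nm. HC50 is relative to 5% saponin lysis, by nonlinear regression.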

[9] = Dissociation constant (pKa); type: physicochemical
[10] = tested on: Plasmodium falciparum; test: Percent reversal against Plasmodium falciparum W2 at 1 uM DEEA
[11] = tested on: Plasmodium falciparum; test: Accumulation coefficient of chloroquine at 1 uM-10 uM of DEEA against Plasmodium falciparum W2; Range is from 37-42; type: functional; method in brief: as §1

## O=C(NCc1ccccc1)C1=CC2c3ccccc3C1c1ccccc12
[1]
  Cytotoxicity: > 2000 µM
[2]; Plasmodium falciparum
  IC50: 50 µM
[3]; pH 7, read-out: logD
  logD: 4.41
[4]
  Reversal: 0%
[5]; read-out: logP
  logP: 4.41
[6]
  IC50: 23 µM
[7]
  Accumulation coefficient: 46
[8]
  HC50: >2000 µM

## CC1C2c3ccccc3C(c3ccccc32)C1C[N+](C)(C)C.[I-] (stereo not given)
[1]
  Cytotoxicity: > 2000 µM
[2]; Plasmodium falciparum
  IC50: 16 µM
[3]; pH 7, read-out: logD
  logD: 1.32
[4]
  Reversal: 37%
[5]; read-out: logP
  logP: 1.32
[6]
  IC50: 3.5 µM
[7]
  Accumulation coefficient: 192
[8]
  HC50: >2000 µM

## CNCC1CC2c3ccccc3C1c1ccccc12 (stereo not given)
[1]
  Cytotoxicity: 515 µM
[9]
  pKa: 10.2
[2]; Plasmodium falciparum
  IC50: 8 µM
[3]; pH 7, read-out: logD
  logD: 0.63
[4]
  Reversal: 80%
[5]; read-out: logP
  logP: 3.66
[6]
  IC50: 0.3 µM
[7]
  Accumulation coefficient: 210
[8]
  HC50: 1090 µM

## c1ccc2c(c1)C1c3ccccc3C2C2CNCC12 (stereo not given)
[1]
  Cytotoxicity: 1110 µM
[9]
  pKa: 10.2
[2]; Plasmodium falciparum
  IC50: 10 µM
[3]; pH 7, read-out: logD
  logD: 0
[4]
  Reversal: 80%
[5]; read-out: logP
  logP: 2.98
[6]
  IC50: 0.2 µM
[7]
  Accumulation coefficient: 322
[8]
  HC50: >2000 µM

## CN(C)CC1=CC2c3ccccc3C1c1ccccc12
[1]
  Cytotoxicity: 1427 µM
[9]
  pKa: 8.04
[2]; Plasmodium falciparum
  IC50: 4 µM
[3]; pH 7, read-out: logD
  logD: 2.61
[4]
  Reversal: 65%
[5]; read-out: logP
  logP: 3.68
[6]
  IC50: 0.5 µM
[7]
  Accumulation coefficient: 53
[8]
  HC50: 1630 µM

## CN(C)C1CC2c3ccccc3C1c1ccccc12 (stereo not given)
[1]
  Cytotoxicity: > 2000 µM
[9]
  pKa: 8.67
[2]; Plasmodium falciparum
  IC50: 9.3 µM
[3]; pH 7, read-out: logD
  logD: 2
[4]
  Reversal: 60%
[5]; read-out: logP
  logP: 3.67
[6]
  IC50: 0.8 µM
[7]
  Accumulation coefficient: 219
[8]
  HC50: >2000 µM

## CC1C2c3ccccc3C(c3ccccc32)C1CN(C)C (stereo not given)
[1]
  Cytotoxicity: 711 µM
[9]
  pKa: 8.99
[2]; Plasmodium falciparum
  IC50: 30 µM
[3]; pH 7, read-out: logD
  logD: 2.25
[4]
  Reversal: 60%
[5]; read-out: logP
  logP: 4.24
[6]
  IC50: 0.4 µM
[7]
  Accumulation coefficient: 62
[8]
  HC50: 1402 µM

## CC1C2c3ccccc3C(c3ccccc32)C1C(=O)Nc1cccnc1 (stereo not given)
[1]
  Cytotoxicity: 93 µM
[9]
  pKa: 4.14
[2]; Plasmodium falciparum
  IC50: 164 µM
[3]; pH 7, read-out: logD
  logD: 3.85
[4]
  Reversal: 0%
[5]; read-out: logP
  logP: 3.85
[7]
  Accumulation coefficient: 10
[8]
  HC50: >2000 µM

## O=C(NCCCCCCCCCCNC(=O)C1=CC2c3ccccc3C1c1ccccc12)C1=CC2c3ccccc3C1c1ccccc12
[1]
  Cytotoxicity: > 2000 µM
[9]
  pKa: -1.14
[2]; Plasmodium falciparum
  IC50: 8 µM
[3]
  logD: 9.16
[4]
  Reversal: 0%
[5]
  logP: 9.16
[7]
  Accumulation coefficient: 34
[8]
  HC50: >2000 µM

## COc1ccc(CCN(C)CCCC(C#N)(c2ccc(OC)c(OC)c2)C(C)C)cc1OC (stereo not given)
[9]
  pKa: 8.29
[2]; Plasmodium falciparum
  IC50: 13.4 µM
[4]
  Reversal: 57%
[6]
  IC50: 0.8 µM
[7]
  Accumulation coefficient: 97
[8]
  HC50: 861 µM

## CN(C)C(=O)C1C2c3ccccc3C(c3ccccc32)C1C(=O)N(C)C (stereo in doubt; 4)
[1]
  Cytotoxicity: > 2000 µM
[2]
  IC50: 35.5 µM
[4]
  Reversal: 0%

## CN(C)CC1C2c3ccccc3C(c3ccccc32)C1CN(C)C (stereo in doubt; 5)
[10]
  Reversal: 80%
[1]
  Cytotoxicity: 1035 µM
[9]
  pKa: 9.19
[2]; Plasmodium falciparum
  IC50: 2 µM
[3]; pH 7, read-out: logD
  logD: 0
[5]; read-out: logP
  logP: 3.41
[6]
  IC50: 0.25 µM
[8]
  HC50: >2000 µM

## CNC1(C)C2CCC(C2)C1(C)C (stereo not given) [MECAMYLAMINE]
[9]
  pKa: 11
[2]; Plasmodium falciparum
  IC50: 91.4 µM
[3]; pH 7, read-out: logD
  logD: -0.4
[4]
  Reversal: 15%
[5]
  logP: 2.13
[6]
  IC50: 6 µM
[7]
  Accumulation coefficient: 45

## CC(CN1c2ccccc2Sc2ccccc21)N(C)C (stereo not given) [PROMETHAZINE]
[1]
  Cytotoxicity: 702 µM
[11]
  Accumulation coefficient: 42
[9]
  pKa: 8.89
[2]; Plasmodium falciparum
  IC50: 20 µM
[3]; pH 7, read-out: logD
  logD: 1.96
[4]
  Reversal: 67%
[5]; read-out: logP
  logP: 3.86
[6]
  IC50: 0.4 µM
[8]
  HC50: 618 µM
